# RORA inh = inhibitors of human nuclear receptor RORA. AID 561. 0.43% of 65,000 active. CHO-K1 Gal4-RORA LBD luciferase reporter, luminescence. inhibition, % at 10 µM;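 active = inhibition above the mean of all tested compounds plus 3 SD, cut at about 52% in these data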
#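 test system = CHO-K1 Gal4-RORA LBD luciferase reporter cells | dosing = 10 µM single point | times = 20 h compound treatment, 37 °C | signal = luciferase luminescence | read-out = % inhibition of basal luciferase versus +RORA/-RORA DMSO controls | benchmarks = mock-transfected cells as 100%, +RORA DMSO cells as 0% | replicates = tested once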
# Hits are given with their value; . = inactive. Shown is part of a subset that was picked to be rich in hits.
SMILES,RORA inh
CCOC(=O)c1sc2nc(NC(=O)c3cccs3)sc2c1C,.
Cc1ccc2nc(C(F)(F)F)c(C#N)c(N)c2c1,57
CCS(=O)(=O)n1nc(-c2ccccc2)cc1N,.
COc1ccc(-c2nc(C#N)c(NCC3CCCO3)o2)cc1OC (centres undefined),.
Cc1ccc2[nH]c(-c3cccc(N)c3)cc2c1,.
Cc1cnc(NC(=O)COc2ccccc2Cl)s1,74
O=c1cnc2ccccc2n1CC1CCCCC1,.
COc1ccc(Cc2nc(-c3cccs3)no2)cc1OC,.
CCCC(=O)Nc1nc2ccc(OC)cc2s1,.
COc1cccc(-c2nnc3n2N=C(C(C)(C)C)CS3)c1,62
Cc1ccc(-c2nc(-c3ccccc3)no2)c(Cl)c1,57
COC(=O)c1ccc(S(=O)(=O)N(Cc2cc3cc4c(cc3[nH]c2=O)OCO4)C2CCCCC2)cc1,.
C=CCOc1nc2c(c(=O)n(C)c(=O)n2C)n1Cc1ccc(Cl)cc1,58
CCn1cc(C(=O)Nc2cc3c(cc2NC(C)=O)OCCO3)c(=O)c2ccc(C)nc21,.
CNC(=O)CCc1nc(-c2ccc(C(C)(C)C)cc2)no1,89
CCOC(=O)/C(C#N)=C1/C=CNC(=O)N1,.
N#C/C(=C/c1ccc(N2CCCCCC2)o1)c1ccc(F)cc1,62
Cc1oc(-c2ccccc2)nc1Cn1cccc1C1=NC(c2ccccc2)CO1 (centres undefined),.
Cc1nc2ccc(NC(=O)Cc3cccs3)cc2s1,.
CC(=O)N1CCN(c2ccc(Nc3nc(C)nc4c3oc3ccccc34)cc2)CC1,.
CCCCCn1c(CN2CCN(Cc3ccccc3)CC2)nc2c1c(=O)n(C)c(=O)n2C,.
CCCCC(=O)Nc1ccc(N2CCN(C(=O)CC)CC2)cc1,.
CCCCc1ccc(S(=O)(=O)Nc2cc(C)on2)cc1,.
c1ccc(CCCc2nc(-c3ccccn3)no2)cc1,.
CN1CCN(C(=O)CN(c2cccc(Cl)c2)S(=O)(=O)c2ccccc2)CC1,.
SMILES,RORA inh
O=C(CCN1c2ccccc2Sc2ccccc21)OCC(=O)N1CCN(C(=O)c2ccco2)CC1,.
c1cncc(Oc2cccc(Oc3cccnc3)c2)c1,.
O=C(CCCOc1ccccc1)Nc1ccc2c(c1)OCCO2,.
COc1cc(/C=N/O)ccc1OCc1ccc(C(=O)O)cc1,89
CN1CCN(c2ncnc3c2cnn3-c2ccc(Cl)cc2)CC1,.
COc1cc(CN/C(C)=C(\C#N)C(N)=O)cc(OC)c1OC,.
CC(=O)Nn1c(-c2ccccc2)cc2ccccc21,.
O=C(Cc1ccccc1)CC1(O)C(=O)Nc2ccccc21 (centres undefined),.
Cc1cc(C)n(-c2c(F)c(F)c(CN3CCOCC3)c(F)c2F)n1,.
CCCCCOC(=O)c1[nH]c2c(c1C)C(=O)CC(c1ccco1)C2 (centres undefined),54
COc1ccc(C(=O)Nn2c(SCC(=O)NCc3ccco3)nc3ccccc3c2=O)cc1,59
Cc1cc(C)n(-c2ncnc3c2oc2ccccc23)n1,.
Cc1cc(C)n(-c2ccc(C(=O)Nc3ccc4c(c3)OCCO4)cc2)n1,.
Nc1cc(C2CCCC2)nn1-c1ccccc1,.
Cc1c(C(=O)O)[nH]c2c1C(=O)CC(c1ccc(Cl)cc1)C2 (centres undefined),.
CSc1ccc(CNc2ccccn2)cc1,.
Cc1cc2ccccc2c(=O)n1CC(=O)Nc1ccc2c(c1)OCO2,.
O=S(=O)(Nc1nc2ccccc2nc1NCc1ccco1)c1cccs1,.
COc1ccc(S(=O)(=O)N(CC(=O)N2CCN(C)CC2)c2ccc(C)cc2)cc1OC,.
Clc1ccc(-c2nnc(NC3=NCCCCC3)o2)cc1,65
COc1ccc(S(=O)(=O)N2Cc3ccccc3CC2C(=O)Nc2ccc(O)cc2)cc1OC (centres undefined),.
COc1ccccc1N1CCN(CC(=O)Nc2ccc(C)c(F)c2)CC1,.
Clc1ccc(-n2ncc3c(NCC4CCCO4)ncnc32)cc1 (centres undefined),.
Cc1cccc(C)c1OCC(=O)NCc1nnc(SCC(=O)NC2CCCCC2)n1C,.
CCN(CC)c1ccc(NC(=O)C2CC3CCC2C3)cc1 (centres undefined),.
SMILES,RORA inh
CC(C)NC(=O)c1cc(=O)n(C)c(=O)n1C,.
O=C(c1ccc(-c2nnc(-c3ccccc3)o2)cc1)N1CCCCCC1,.
O=C(NCC1CCCO1)c1ccc2nc(N3CCCCC3)sc2c1 (centres undefined),.
Nc1nc2ccc(Oc3ccccc3)cc2s1,.
N#CN=C1SCCS1,.
CCN1CCN(Cc2ccc(NC(=O)Nc3ccccc3OC)cc2)CC1,.
CCCCNC(=O)c1cc(-c2ccc(F)cc2)on1,.
CC(=O)c1ccc(N2CCN(C(=O)c3ccc(OCc4c(C)noc4C)cc3)CC2)cc1,.
c1ccc2nc(-c3nc4ccccc4[nH]3)ccc2c1,66
CCC(CO)NCCNC(CC)CO (centres undefined),.
O=C(NCCCN1CCOCC1)C1CC(=O)N(C2CCCCC2)C1 (centres undefined),.
